# Molecular target: T1, Calpain-2 catalytic subunit (Homo sapiens, UniProt P17655)
# T1 sequence (P17655 whole entry): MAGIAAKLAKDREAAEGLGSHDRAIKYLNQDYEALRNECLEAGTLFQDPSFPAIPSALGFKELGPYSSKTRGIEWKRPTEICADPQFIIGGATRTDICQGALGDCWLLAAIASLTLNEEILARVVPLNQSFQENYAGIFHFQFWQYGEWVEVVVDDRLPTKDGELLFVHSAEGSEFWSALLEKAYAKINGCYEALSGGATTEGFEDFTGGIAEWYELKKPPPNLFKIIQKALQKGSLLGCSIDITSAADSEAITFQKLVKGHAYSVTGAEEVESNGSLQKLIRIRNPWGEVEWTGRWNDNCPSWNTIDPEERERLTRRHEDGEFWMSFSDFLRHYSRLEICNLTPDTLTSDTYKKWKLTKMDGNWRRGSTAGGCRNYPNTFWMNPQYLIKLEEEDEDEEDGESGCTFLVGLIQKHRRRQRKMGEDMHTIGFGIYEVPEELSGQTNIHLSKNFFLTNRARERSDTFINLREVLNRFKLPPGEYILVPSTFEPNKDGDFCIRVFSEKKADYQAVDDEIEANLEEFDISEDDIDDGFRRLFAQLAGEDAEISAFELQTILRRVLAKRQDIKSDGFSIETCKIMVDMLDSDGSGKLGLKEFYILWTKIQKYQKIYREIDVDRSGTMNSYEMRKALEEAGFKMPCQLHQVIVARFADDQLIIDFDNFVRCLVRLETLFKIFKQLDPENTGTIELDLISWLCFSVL
# Test: Compound was evaluated for the inhibition of Cysteine protease Calpain 2
# Procedure, shortened: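 Calpain assay in 25 mM Tris, pH 8.0, with 10 mM CaCl₂ and 5% DMSO. Suc-Leu-AMC hydrolysis was read as initial velocity (t = 30-60 s) after a 30 s delay, at room temperature. Five or more inhibitor concentrations (not above 2 × K_obs) were used at two fixed substrate levels. Ki came from Dixon plots (1/v vs I) averaged over triplicates.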
row,SMILES,Ki
1,CC(C)CC(NC(=O)C(c1ccccc1)c1ccccc1)C(=O)NC(Cc1ccccc1)C(=O)C(=O)NCC(O)c1ccccc1 (centres undefined) [2-Diphenylacetylamino-4-methyl-pentanoic acid [1-benzyl-2-(2-hydroxy-2-phenyl-ethylcarbamoyl)-2-oxo-ethyl]-amide],730 nM
2,CC(C)CC(NC(=O)C(c1ccccc1)c1ccccc1)C(=O)NC(Cc1ccccc1)C(=O)C(=O)NCCCN1CCOCC1 (centres undefined) [2-Diphenylacetylamino-4-methyl-pentanoic acid [1-benzyl-2-(3-morpholin-4-yl-propylcarbamoyl)-2-oxo-ethyl]-amide],74 nM
3,CC(C)CC(NC(=O)C(c1ccccc1)c1ccccc1)C(=O)NC(Cc1ccccc1)C(=O)C(=O)NCc1ccccn1 (centres undefined) [2-Diphenylacetylamino-4-methyl-pentanoic acid {1-benzyl-2-oxo-2-[(pyridin-2-ylmethyl)-carbamoyl]-ethyl}-amide],360 nM
4,CCC(NC(=O)C(CC(C)C)NC(=O)C(c1ccccc1)c1ccccc1)C(=O)C(=O)NCCCN1CCOCC1 (centres undefined) [3-(2-Diphenylacetylamino-4-methyl-pentanoylamino)-2-oxo-pentanoic acid (3-morpholin-4-yl-propyl)-amide],110 nM
5,CCC(NC(=O)C(CC(C)C)NC(=O)C(c1ccccc1)c1ccccc1)C(=O)C(=O)NCc1ccccn1 (centres undefined) [3-(2-Diphenylacetylamino-4-methyl-pentanoylamino)-2-oxo-pentanoic acid (pyridin-2-ylmethyl)-amide],90 nM
6,"CC(C)CC(NC(=O)OCc1ccccc1)C(=O)NC(Cc1ccccc1)C(=O)C(=O)NCC(O)c1ccc(OCc2ccccc2)c(OCc2ccccc2)c1 (centres undefined) [(1-{1-Benzyl-2-[2-(3,4-bis-benzyloxy-phenyl)-2-hydroxy-ethylcarbamoyl]-2-oxo-ethylcarbamoyl}-3-methyl-butyl)-carbamic acid benzyl ester]",670 nM
7,CC(C)CC(NC(=O)OCc1ccccc1)C(=O)NC(Cc1ccccc1)C(=O)C(=O)NCC(O)c1ccc(OCc2ccccc2)cc1 (centres undefined) [(1-{1-Benzyl-2-[2-(4-benzyloxy-phenyl)-2-hydroxy-ethylcarbamoyl]-2-oxo-ethylcarbamoyl}-3-methyl-butyl)-carbamic acid benzyl ester],240 nM
8,CC(C)CC(NC(=O)OCc1ccccc1)C(=O)NC(Cc1ccccc1)C(=O)C(=O)NCC(O)c1cccc(Oc2ccccc2)c1 (centres undefined) [(1-{1-Benzyl-2-[2-hydroxy-2-(3-phenoxy-phenyl)-ethylcarbamoyl]-2-oxo-ethylcarbamoyl}-3-methyl-butyl)-carbamic acid benzyl ester],340 nM
9,CC(C)CC(NC(=O)OCc1ccccc1)C(=O)NC(Cc1ccccc1)C(=O)C(=O)NCC(O)c1ccc(Oc2ccccc2)cc1 (centres undefined) [(1-{1-Benzyl-2-[2-hydroxy-2-(4-phenoxy-phenyl)-ethylcarbamoyl]-2-oxo-ethylcarbamoyl}-3-methyl-butyl)-carbamic acid benzyl ester],170 nM
10,CC(C)CC(NC(=O)OCc1ccccc1)C(=O)NC(Cc1ccccc1)C(=O)C(=O)NCc1ccc2ccccc2n1 (centres undefined) [(1-{1-Benzyl-2-oxo-2-[(quinolin-2-ylmethyl)-carbamoyl]-ethylcarbamoyl}-3-methyl-butyl)-carbamic acid benzyl ester],23 nM
11,"CCC(NC(=O)C(CC(C)C)NC(=O)OCc1ccccc1)C(=O)C(=O)NCC(O)c1ccc(OCc2ccccc2)c(OCc2ccccc2)c1 (centres undefined) [(1-{1-[2-(3,4-Bis-benzyloxy-phenyl)-2-hydroxy-ethylaminooxalyl]-propylcarbamoyl}-3-methyl-butyl)-carbamic acid benzyl ester]",100 nM

# Further lines, results first:
row,Ki,SMILES
1,1200 nM,CCNC(=O)C(=O)C(CC)NC(=O)C(CC(C)C)NC(=O)C(c1ccccc1)c1ccccc1 (centres undefined) [3-(2-Diphenylacetylamino-4-methyl-pentanoylamino)-2-oxo-pentanoic acid ethylamide]
2,250 nM,CCNC(=O)C(=O)C(CC)NC(=O)C(CC(C)C)NC(=O)Cc1cccc2ccccc12 (centres undefined) [3-[4-Methyl-2-(2-naphthalen-1-yl-acetylamino)-pentanoylamino]-2-oxo-pentanoic acid ethylamide]
3,130 nM,CCNC(=O)C(=O)C(CC)NC(=O)C(CC(C)C)NC(=O)CCc1ccccc1 (centres undefined) [3-[4-Methyl-2-(3-phenyl-propionylamino)-pentanoylamino]-2-oxo-pentanoic acid ethylamide]
4,290 nM,CC(C)CC(NC(=O)OCc1ccccc1)C(=O)NC(Cc1ccccc1)C(=O)C(=O)NCC(O)c1cccc(C(F)(F)F)c1 (centres undefined) [(1-{1-Benzyl-2-[2-hydroxy-2-(3-trifluoromethyl-phenyl)-ethylcarbamoyl]-2-oxo-ethylcarbamoyl}-3-methyl-butyl)-carbamic acid benzyl ester]
5,270 nM,CC(C)CC(NC(=O)OCc1ccccc1)C(=O)NC(Cc1ccccc1)C(=O)C(=O)NCc1ccccn1 (centres undefined) [(1-{1-Benzyl-2-oxo-2-[(pyridin-2-ylmethyl)-carbamoyl]-ethylcarbamoyl}-3-methyl-butyl)-carbamic acid benzyl ester]
6,50 nM,CCC(NC(=O)C(CC(C)C)NC(=O)OCc1ccccc1)C(=O)C(=O)NCCc1c[nH]c2ccccc12 (centres undefined) [(1-{1-[2-(1H-Indol-3-yl)-ethylaminooxalyl]-propylcarbamoyl}-3-methyl-butyl)-carbamic acid benzyl ester]
7,86 nM,CCC(NC(=O)C(CC(C)C)NC(=O)OCc1ccccc1)C(=O)C(=O)NCCc1cccc(OC)c1 (centres undefined) [(1-{1-[2-(3-Methoxy-phenyl)-ethylaminooxalyl]-propylcarbamoyl}-3-methyl-butyl)-carbamic acid benzyl ester]
8,120 nM,CCC(NC(=O)C(CC(C)C)NC(=O)OCc1ccccc1)C(=O)C(=O)NCC(O)c1ccc(OCc2ccccc2)cc1 (centres undefined) [(1-{1-[2-(4-Benzyloxy-phenyl)-2-hydroxy-ethylaminooxalyl]-propylcarbamoyl}-3-methyl-butyl)-carbamic acid benzyl ester]
9,410 nM,CCC(NC(=O)C(CC(C)C)NC(=O)OCc1ccccc1)C(=O)C(=O)NCC(O)c1ccc(N(C)C)cc1 (centres undefined) [(1-{1-[2-(4-Dimethylamino-phenyl)-2-hydroxy-ethylaminooxalyl]-propylcarbamoyl}-3-methyl-butyl)-carbamic acid benzyl ester]
10,60 nM,CCC(NC(=O)C(CC(C)C)NC(=O)OCc1ccccc1)C(=O)C(=O)NCCc1ccc(O)cc1 (centres undefined) [(1-{1-[2-(4-Hydroxy-phenyl)-ethylaminooxalyl]-propylcarbamoyl}-3-methyl-butyl)-carbamic acid benzyl ester]
11,46 nM,CCC(NC(=O)C(CC(C)C)NC(=O)OCc1ccccc1)C(=O)C(=O)NCCc1ccc(OC)cc1 (centres undefined) [(1-{1-[2-(4-Methoxy-phenyl)-ethylaminooxalyl]-propylcarbamoyl}-3-methyl-butyl)-carbamic acid benzyl ester]
12,590 nM,CCC(NC(=O)C(CC(C)C)NC(=O)OCc1ccccc1)C(=O)C(=O)NCC(O)c1cccc(Oc2ccccc2)c1 (centres undefined) [(1-{1-[2-Hydroxy-2-(3-phenoxy-phenyl)-ethylaminooxalyl]-propylcarbamoyl}-3-methyl-butyl)-carbamic acid benzyl ester]
13,180 nM,CCC(NC(=O)C(CC(C)C)NC(=O)OCc1ccccc1)C(=O)C(=O)NCC(O)c1cccc(C(F)(F)F)c1 (centres undefined) [(1-{1-[2-Hydroxy-2-(3-trifluoromethyl-phenyl)-ethylaminooxalyl]-propylcarbamoyl}-3-methyl-butyl)-carbamic acid benzyl ester]
